Assay results reported in ChEMBL document CHEMBL1140176, “Intracellular trapping of cycloSal-pronucleotides: modification of prodrugs with amino acid esters” (J Med Chem, 2008).

Columns and labels:
[1] = system: Human immunodeficiency virus 1; assay: Antiviral activity against HIV1 in human CEM cells; assay type: functional, organism-based; details: Human immunodeficiency virus 1, CCRF-CEM
In short: (§1)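 CEM/0 cells at 4 × 10⁵ cells/mL infected with HIV-1 or HIV-2 (ROD, stocks from infected MT-4 supernatants) at ~100 CCID₅₀/mL, mixed 1:1 with serial compound dilutions. Giant cell formation scored microscopically after 4-5 days.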

[2] = Stability in 25 mM phosphate buffer assessed as hydrolysis half life at pH 7.3; assay type: physicochemical; details: for half-life: phosphate buffer; for t1/2: buffer
[3] = (§2) Cytotoxicity against human CEM cells; assay type: cell-based, CCRF-CEM; details: CEM cells
In short: (§3)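 Wild-type CEM cells exposed to test compound dilutions. Value reported as 50% cytotoxic concentration.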

[4] = system: Human immunodeficiency virus 2; assay: Antiviral activity against HIV2 ROD in human CEM cells; assay type: functional, organism-based, CCRF-CEM; in short: as §1
[5] = system: Human immunodeficiency virus 2; assay: Antiviral activity against HIV2 ROD in thymidine kinase deficient human CEM cells; assay type: functional, organism-based, CCRF-CEM
In short: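 Thymidine kinase-deficient CEM/TK⁻ cells at 4 × 10⁵ cells/mL infected with HIV-2 ROD at ~100 CCID₅₀/mL, then mixed 1:1 with compound dilutions. Microscopic scoring of giant cell formation at 4-5 days. EC50 is the mean of two to three independent experiments.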

[6] = (§4) Stability in human CEM cell extract assessed as hydrolysis half life at pH 6.9; assay type: ADME, CCRF-CEM; details: CEM cell extract
CCRF-CEM [7] = assay: as §2; assay type: cell-based; details: ccrf-cem; in short: as §3
Serum = assay: Stability in human serum assessed as hydrolysis half life at pH 6.8; assay type: ADME, cell-free
In short: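 Human serum at 50%, diluted with phosphate buffered saline to pH 6.8. Triester conversion followed over time and hydrolysis half-life derived.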

CCRF-CEM [8] = assay: as §4; assay type: ADME; details: ccrf-cem
[9] = Human immunodeficiency virus 2, ROD, CCRF-CEM

In the case of `COC(=O)CNC(=O)CCc1ccc2c(c1)COP(=O)(OC[C@@H]1C=C[C@H](n3cc(C)c(=O)[nH]c3=O)O1)O2` (some centres not stated), the EC50 [1] is reported as 2000 nM, the half-life [2] is reported as 6.5 h and the CC50 [3] is reported as 220000 nM. For the same molecule, the EC50 [4, 9] was 1600 nM, the EC50 [5, 9] was 4000 nM and the half-life [6] was 4.5 h.
`COC(=O)[C@@H](C)NC(=O)CCc1ccc2c(c1)COP(=O)(OC[C@@H]1C=C[C@H](n3cc(C)c(=O)[nH]c3=O)O1)O2` (some centres not stated) gave an EC50 [1] of 400 nM, a half-life [2] of 5 h and a CC50 [3] of 61000 nM. The EC50 [4, 9] was 400 nM, the EC50 [5, 9] was 4200 nM and the half-life [6] was 6.2 h.
`Cc1cn([C@H]2C=C[C@@H](COP3(=O)OCc4cc(CCC(=O)N[C@@H](C)C(=O)OC(C)(C)C)ccc4O3)O2)c(=O)[nH]c1=O` (some centres not stated) showed an EC50 [1] of 300 nM, a half-life [2] of 5.7 h and a CC50 [3] of 53000 nM. For the same molecule, the EC50 [4, 9] was 400 nM, the EC50 [5, 9] was 3800 nM and the half-life [6] was 6.8 h.
`Cc1cn([C@H]2C=C[C@@H](COP3(=O)OCc4cc(CCC(=O)O)ccc4O3)O2)c(=O)[nH]c1=O` (some centres not stated) gave an EC50 [1] of 140 nM, a half-life [2] of 13 h and a CC50 [3] of 74000 nM. For the same molecule, the EC50 [4, 9] was 800 nM and the EC50 [5, 9] was 50000 nM.
For `Cc1cn([C@H]2C=C[C@@H](COP3(=O)OCc4cc(CCC(=O)N5CCC[C@H]5C(=O)OCc5ccccc5)ccc4O3)O2)c(=O)[nH]c1=O` (some centres not stated), the EC50 [1] was 700 nM, the half-life [2] was 6.1 h and the CC50 [3] was 46000 nM. It also gave an EC50 [4, 9] of 1100 nM, an EC50 [5, 9] of 21000 nM and a half-life [6] of 0.4 h.
`Cc1cn([C@H]2C=C[C@@H](COP3(=O)OCc4cc(CCC(=O)NCC(=O)OCc5ccccc5)ccc4O3)O2)c(=O)[nH]c1=O` (some centres not stated) showed an EC50 [1] of 310 nM, a half-life [2] of 6.2 h and a CC50 [3] of 75000 nM. The EC50 [4, 9] was 470 nM, the EC50 [5, 9] was 400 nM and the half-life [6] was 4.8 h.
Molecule `COC(=O)[C@@H]1CCCN1C(=O)CCc1ccc2c(c1)COP(=O)(OC[C@@H]1C=C[C@H](n3cc(C)c(=O)[nH]c3=O)O1)O2` (some centres not stated) has an EC50 [1] of 1300 nM, a half-life [2] of 7.9 h and a CC50 [3] of 182000 nM. It also gave an EC50 [4, 9] of 1600 nM, an EC50 [5, 9] of 2800 nM and a half-life [6] of 1.1 h.
Work on `COC(=O)[C@H](C)NC(=O)CCc1ccc2c(c1)COP(=O)(OC[C@@H]1C=C[C@H](n3cc(C)c(=O)[nH]c3=O)O1)O2` (some centres not stated) yielded an EC50 [1] of 800 nM, a half-life [2] of 6.4 h and a CC50 [3] of 152000 nM. The EC50 [4, 9] was 700 nM, the EC50 [5, 9] was 2500 nM and the half-life [6] was 1.1 h.
`Cc1cn([C@H]2C=C[C@@H](COP3(=O)OCc4cc(CCC(=O)N[C@@H](C)C(=O)O)ccc4O3)O2)c(=O)[nH]c1=O` (some centres not stated) showed an EC50 [1] of 500 nM, a half-life [2] of 12 h and a CC50 [3] of 77000 nM. The EC50 [4, 9] was 400 nM, the EC50 [5, 9] was 4100 nM and the half-life [6] was 7 h.
In the case of `Cc1cn([C@H]2C=C[C@@H](COP3(=O)OCc4cc(CCC(=O)N[C@@H](C)C(=O)OCc5ccccc5)ccc4O3)O2)c(=O)[nH]c1=O` (stereo in doubt; form 1), the t1/2 [2] is reported as 4.5 h, the CC50 (CCRF-CEM [7]) is reported as 48000 nM and the t1/2 (Serum) is reported as 4.4 h. It also gave an EC50 ([4]; ccrf-cem) of 300 nM and a t1/2 (CCRF-CEM [8]) of 0.5 h.
`Cc1cn([C@H]2C=C[C@@H](COP3(=O)OCc4cc(CCC(=O)N[C@@H](C)C(=O)OCc5ccccc5)ccc4O3)O2)c(=O)[nH]c1=O` (stereo in doubt; form 2) showed a t1/2 [2] of 8.8 h, a CC50 (CCRF-CEM [7]) of 61000 nM and a t1/2 (Serum) of 1.3 h. It also gave an EC50 ([5]; ccrf-cem) of 1000 nM and a half-life [6] of 0.5 h.
Work on `Cc1cn([C@H]2C=C[C@@H](COP3(=O)OCc4cc(CCC(=O)N[C@@H](C)C(=O)OCc5ccccc5)ccc4O3)O2)c(=O)[nH]c1=O` (stereo in doubt; form 3) yielded an EC50 [1] of 300 nM, a half-life [2] of 6.4 h and a CC50 (CCRF-CEM [7]) of 23000 nM. The EC50 [4, 9] was 400 nM and the EC50 ([5]; ccrf-cem) was 300 nM.
In the case of `Cc1cn([C@H]2C=C[C@@H](CO)O2)c(=O)[nH]c1=O` [STAVUDINE], the EC50 [1] is reported as 480 nM, the CC50 [3] is reported as 234000 nM and the EC50 [4, 9] is reported as 630 nM. For the same molecule, the EC50 [5, 9] was 47500 nM.
